Measured values as given in publication PMC12353801 (Nature Medicine, 2025).

Key:
patients with IPF [1] = experiment: Phase 2a trial: acute exacerbations of IPF and days hospitalized; type: in vivo, human; conditions: 60 mg QD
Summary of the method: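 Acute IPF exacerbations, and days in hospital after each, were recorded from week 0 through week 12 in IPF patients. Patients received oral dosing (30 mg QD, 30 mg BID or 60 mg QD) or placebo QD alongside standard of care. Adverse events were monitored throughout treatment and for 1 week after the last dose.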

serum proteins = experiment: Olink Explore 3072 proteomic profiling of patient serum; type: in vivo, human; conditions: for number of serum proteins significantly changing with treatment: Benjamini–Hochberg-adjusted P value <0.1
Summary of the method: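 Serum was sampled at baseline and weeks 2, 4, 8 and 12 and profiled on the Olink Explore 3072 panel as NPX. Dose effects were fitted per protein with a generalized linear mixed model: NPX ~ treatment + visit + treatment:visit + (1|patient). Baseline-to-week-12 change was tested by two-sided paired t-test. P values were BH-adjusted, with significance at adjusted P < 0.1.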

patients with IPF [2] = experiment: Phase 2a trial: treatment-emergent adverse events; type: in vivo, human; conditions: for percentage of patients who have at least one treatment-emergent adverse event / AEs considered to be treatment related / AEs leading to treatment discontinuation / Any AE / Liver function: ALT increase / Liver function: AST increase / Liver function: Liver injury / SAEs considered to be treatment related / SAEs resulting in death / SAEs, grade ≥3: 12 weeks; for AEs considered to be treatment related / AEs leading to treatment discontinuation / Any AE / Liver function: ALT increase / Liver function: AST increase / Liver function: Liver injury / SAEs considered to be treatment related / SAEs resulting in death / SAEs, grade ≥3: n = 18
patients with IPF [3] = experiment: Phase 2a trial: change in forced vital capacity; type: in vivo, human
Summary of the method: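 This was a double-blind, 1:1:1:1 randomized trial of oral 30 mg QD, 30 mg BID or 60 mg QD against placebo QD for 12 weeks on standard of care. Spirometry to 2019 ATS/ERS criteria, on central SpiroSphere devices or on unchanged local equipment, was done at baseline and week 12. Analysis used ANCOVA (treatment fixed, baseline covariate) with multiple imputation for missing week-12 data, two-sided, intent-to-treat.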

[4] = Pharmacokinetics of rentosertib in blood plasma of patients with IPF; type: in vivo, human
healthy individuals = conditions: phase 0 and 1 trials; cited from earlier work

Structure (SMILES): CC(C)n1cnc(-c2ccc(F)cc2)c1-c1ncc(C(=O)Nc2ccc(N3CCN(C)CC3)cc2)[nH]1 [rentosertib]
- Number of days hospitalized for acute IPF exacerbations, Mean (SD) (patients with IPF [1]): 23.3 days
- patients who experienced acute exacerbation of IPF (AE-IPF) (patients with IPF [1]; three patients): 16.7%
- number of significantly altered proteins from baseline to week 12 (serum proteins; 30 mg BID): 39
- number of significantly altered proteins from baseline to week 12 (serum proteins; 30 mg QD): 0
- number of significantly altered proteins from baseline to week 12 (serum proteins; 60 mg QD): 115
- number of serum proteins significantly changing with treatment (serum proteins; week 2, linear regression): 20
- number of serum proteins significantly changing with treatment (serum proteins; week 4, linear regression): 82
- number of serum proteins significantly changing with treatment (serum proteins; week 12, linear regression): 192
- TEAE: alanine aminotransferase (ALT) increase (patients with IPF [2]; 30 mg BID, 1 patient): 5.6%
- treatment-related SAEs (patients with IPF [2]; 30 mg BID, 2/18): 11.1%
- TEAE: diarrhea (patients with IPF [2]; 30 mg BID, 3 patients): 16.7%
- treatment discontinued for AEs due to liver injury or dysfunction (patients with IPF [2]; 30 mg BID, 4/18): 22.2%
- TEAE: hepatic function abnormal (patients with IPF [2]; 30 mg BID, 4 patients): 22.2%
- TEAE: hypokalemia (patients with IPF [2]; 30 mg BID, 5 patients): 27.8%
- Treatment-related AEs (patients with IPF [2]; 30 mg BID, 11/18): 61.1%
- percentage of patients who have at least one treatment-emergent adverse event (patients with IPF [2]; 30 mg BID, n = 15/18): 83.3%
- AEs considered to be treatment related (patients with IPF [2]; 30 mg BID): 11 (61.1) no. (%)
- AEs leading to treatment discontinuation (patients with IPF [2]; 30 mg BID): 5 (27.8) no. (%)
- Any AE (patients with IPF [2]; 30 mg BID): 15 (83.3) no. (%)
- Liver function: ALT increase (patients with IPF [2]; 30 mg BID): 0 (0) no. (%)
- Liver function: AST increase (patients with IPF [2]; 30 mg BID): 0 (0) no. (%)
- Liver function: Liver injury (patients with IPF [2]; 30 mg BID): 2 (11.1) no. (%)
- SAEs considered to be treatment related (patients with IPF [2]; 30 mg BID): 2 (11.1) no. (%)
- SAEs resulting in death (patients with IPF [2]; 30 mg BID): 1 (5.6) no. (%)
- SAEs, grade ≥3 (patients with IPF [2]; 30 mg BID): 4 (22.2) no. (%)
- treatment discontinued for AEs due to liver injury or dysfunction (patients with IPF [2]; 30 mg QD, 0/18): 0%
- safety and tolerability, overall (patients with IPF [2]; 30 mg QD, 30 mg BID and 60 mg QD over 12 weeks): safe and well tolerated
- treatment-related SAEs (patients with IPF [2]; 30 mg QD, 1/18): 5.6%
- TEAE: alanine aminotransferase (ALT) increase (patients with IPF [2]; 30 mg QD, 1 patient): 5.6%
- TEAE: diarrhea (patients with IPF [2]; 30 mg QD, 2 patients): 11.1%
- TEAE: hepatic function abnormal (patients with IPF [2]; 30 mg QD, 2 patients): 11.1%
- TEAE: hypokalemia (patients with IPF [2]; 30 mg QD, 3 patients): 16.7%
- Treatment-related AEs (patients with IPF [2]; 30 mg QD, 9/18): 50.0%
- percentage of patients who have at least one treatment-emergent adverse event (patients with IPF [2]; 30 mg QD, n = 13/18): 72.2%
- AEs considered to be treatment related (patients with IPF [2]; 30 mg QD): 9 (50.0) no. (%)
- AEs leading to treatment discontinuation (patients with IPF [2]; 30 mg QD): 1 (5.6) no. (%)
- Any AE (patients with IPF [2]; 30 mg QD): 13 (72.2) no. (%)
- Liver function: ALT increase (patients with IPF [2]; 30 mg QD): 0 (0) no. (%)
- Liver function: AST increase (patients with IPF [2]; 30 mg QD): 0 (0) no. (%)
- Liver function: Liver injury (patients with IPF [2]; 30 mg QD): 0 (0) no. (%)
- SAEs considered to be treatment related (patients with IPF [2]; 30 mg QD): 1 (5.6) no. (%)
- SAEs resulting in death (patients with IPF [2]; 30 mg QD): 0 (0) no. (%)
- SAEs, grade ≥3 (patients with IPF [2]; 30 mg QD): 2 (11.1) no. (%)
- TEAE: alanine aminotransferase (ALT) increase (patients with IPF [2]; 60 mg QD): 33.3%
- treatment-related SAEs (patients with IPF [2]; 60 mg QD, 2/18): 11.1%
- treatment discontinued for AEs due to liver injury or dysfunction (patients with IPF [2]; 60 mg QD, 3/18): 17%
- TEAE: diarrhea (patients with IPF [2]; 60 mg QD, 5 patients): 27.8%
- percentage of patients who have at least one treatment-emergent adverse event (patients with IPF [2]; 60 mg QD, n = 15/18): 83.3%
- AEs considered to be treatment related (patients with IPF [2]; 60 mg QD): 14 (77.8) no. (%)
- AEs leading to treatment discontinuation (patients with IPF [2]; 60 mg QD): 4 (22.2) no. (%)
- Any AE (patients with IPF [2]; 60 mg QD): 15 (83.3) no. (%)
- Liver function: ALT increase (patients with IPF [2]; 60 mg QD): 1 (5.6) no. (%)
- Liver function: AST increase (patients with IPF [2]; 60 mg QD): 1 (5.6) no. (%)
- Liver function: Liver injury (patients with IPF [2]; 60 mg QD): 1 (5.6) no. (%)
- SAEs considered to be treatment related (patients with IPF [2]; 60 mg QD): 2 (11.1) no. (%)
- SAEs resulting in death (patients with IPF [2]; 60 mg QD): 0 (0) no. (%)
- SAEs, grade ≥3 (patients with IPF [2]; 60 mg QD): 7 (38.9) no. (%)
- Treatment-related AEs (patients with IPF [2]; 60 mg QD, 14/18): 77.8%
- Absolute change in FVC from baseline after 12 weeks, mean (95% CI) (patients with IPF [3]; 30 mg BID): +19.7 ml
- Absolute change in FVC from baseline after 12 weeks, mean (95% CI) (patients with IPF [3]; 30 mg QD): -27.0 mL
- Absolute change in FVC from baseline after 12 weeks, mean (95% CI) (patients with IPF [3]; 60 mg QD): +98.4 ml
- Change in FVC - No SOC: FVC change from baseline (95% CI) (patients with IPF [3]; 60 mg QD, 12 weeks, not concurrently taking SOC antifibrotic therapy): +187.8 mL
- AUC0–t, arithmetic mean ([4]; 30 mg BID, week 0 (first dose)): 315 h/ng/mL
- AUC0–t, arithmetic mean ([4]; 30 mg BID, week 12 (EOT)): 1,390 h ng^−1 ml^−1
- time of peak plasma concentration after administration ([4]; 30 mg QD, 30 mg BID, 60 mg QD, single and multiple doses): 1 h
- AUC0–t, arithmetic mean ([4]; 30 mg QD, week 0 (first dose)): 553 h/ng/mL
- AUC0–t, arithmetic mean ([4]; 30 mg QD, week 12 (EOT)): 788 h/ng/mL
- AUC0–t, arithmetic mean ([4]; 60 mg QD, week 0 (first dose)): 1,630 h ng^−1 ml^−1
- AUC0–t, arithmetic mean ([4]; 60 mg QD, week 12 (EOT)): 3,450 h ng^−1 ml^−1
- drug accumulation ([4]; by week 12): no obvious drug accumulation
- steady state achieved ([4]; multiple doses): 2 week
- pharmacokinetic (PK) profile, overall (healthy individuals): favorable pharmacokinetic (PK) profile
- safety and tolerability, overall (healthy individuals): safe and well tolerated
